Calb biofilm kill: mixture kills Candida albicans biofilm cells; C. albicans biofilm persisters + clotrimazole, fluorescence viability; primary screen in compound mixtures of four per well; inhibition, % at 7.6 µM; actives 0.02% (n = 120,000); AID 1242;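 active = inhibition above 30.3% in the primary screen of four-compound pools, then above 30% when the compound was retested; inconclusive = passed the primary limit but could not be retested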;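 also: compounds exposed to preformed 24 h biofilms for 48 h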
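System: C. albicans CAF4-2 wild-type biofilms; Medium: RPMI/MOPS medium, pH 7.0; Reagent: Clotrimazole, 50 µg/mL; Times: biofilm formation 24 h, compound exposure 48 h, 37 °C; Detection: 2-h Alamar Blue fluorescence, 535/590 nm excitation/emission; Evaluation: percent inhibition of biofilm viability.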
RGS4-Gao reg: modulates binding of RGS4 to human Galphao; actives 0.33% (n = 220,000); P09471; Multiplexed bead flow cytometry; actives lie on both sides; binding response (% of control), % at 10 µM; in the data active = binding response below about 49% or above about 150%; inactive = in between;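 also: fluorescent Galphao activated with aluminum fluoride binding bead-coupled RGS4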
RGS8-Gao reg: regulators of human RGS8-Galphao interaction; response (percent of control binding), % at 10 µM; P09471; actives 0.34% (n = 220,000); multiplexed bead flow cytometry, RGS8-Galphao binding; actives lie on both sides; in the data active = response below about 60% or above about 140%; inactive = in between;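 also: Galphao activated as the GDP aluminium fluoride complex binding bead-coupled RGS8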
RGS7-Gao: regulators of human RGS7-Galphao interaction. Multiplexed bead flow cytometry, RGS7-Galphao binding; actives lie on both sides. binding response (% of control), % at 10 µM. actives 0.35% (n = 220,000); in the data active = binding response below about 49% or above about 150%; inconclusive = no clear call, values can overlap the other calls; inactive = in between;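 also: fluorescent Galphao held in activated GDP-AlF4 state binding bead-coupled RGS7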
RGS16-Gao: modulates binding between human RGS16 and Galphao; binding response (% of control), % at 10 µM; bead-based flow cytometry RGS16-Galphao binding, fluorescence; actives lie on both sides; actives 0.38% (n = 220,000); AID 1441;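 also: Galphao activated by GDP with aluminum fluoride before binding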
Target sequence (O15492 whole entry, looked up): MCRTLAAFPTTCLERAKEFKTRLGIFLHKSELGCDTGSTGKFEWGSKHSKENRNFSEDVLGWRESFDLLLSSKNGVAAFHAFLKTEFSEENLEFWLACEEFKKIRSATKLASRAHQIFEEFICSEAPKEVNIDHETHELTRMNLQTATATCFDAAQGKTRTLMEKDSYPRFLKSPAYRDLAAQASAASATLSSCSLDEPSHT
Target sequence (P09471 whole entry, looked up): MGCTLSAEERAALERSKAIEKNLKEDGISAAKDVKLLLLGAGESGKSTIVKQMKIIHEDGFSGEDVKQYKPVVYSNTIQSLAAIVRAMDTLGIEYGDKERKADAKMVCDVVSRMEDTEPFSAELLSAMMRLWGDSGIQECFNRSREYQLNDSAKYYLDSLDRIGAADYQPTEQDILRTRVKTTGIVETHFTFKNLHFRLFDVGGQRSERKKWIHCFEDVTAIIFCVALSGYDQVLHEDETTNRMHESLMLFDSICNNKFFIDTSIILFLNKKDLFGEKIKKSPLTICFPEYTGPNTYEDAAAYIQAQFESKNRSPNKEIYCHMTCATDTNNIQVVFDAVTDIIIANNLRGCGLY
RGS-Gao: regulators of human RGS4-Galphao interaction | shares compounds with RGS16-Gao | actives 99% (n = 1,600) | multiplexed bead flow cytometry, RGS–Galpha-o binding | RGS4–Galpha-o binding response, % at 10 µM | AID 1504;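 also: fluorescently labeled Galpha-o bound to GDP with aluminium fluoride binding biotinylated RGS beads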
Biotin-avidin: interferes with biotinylated probe binding to avidin beads; streptavidin beads, fluorescein-biotin binding, flow cytometry; 1,700 tested, under 10 active; shares compounds with RGS16-Gao; inhibition, % at 10 µM;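 active = inhibition above 50%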;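 also: median green fluorescence of gated singlet beads compared with DMSO control wells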
RGS8-Gao confirm: RGS8-Galphao interaction regulation, single point confirmation; shares compounds with RGS16-Gao; bead-based flow cytometry RGS8-Galphao binding, fluorescence; actives lie on both sides; binding response (% of control), % at 10 µM; actives 3% (n = 1,700); AID 1836; in the data active = binding response below about 72% or above about 130%; inactive = in between;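 also: Galphao activated as GDP AlF4 complex before binding bead RGS8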
RGS7-Gao single: RGS7-Galphao interaction regulation, single point confirmation; bead-based flow cytometry RGS7-Galphao binding; actives lie on both sides; response (percent of control binding), % at 10 µM; actives 7.8% (n = 1,700); shares compounds with RGS16-Gao; AID 1837; in the data active = response below about 75% or above about 130%; inactive = in between;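 also: fluorescent Galphao activated with GDP and aluminum fluoride binding bead-coupled RGS7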
RGS16-Gao conf: RGS16-Galphao interaction regulation, single point confirmation; shares compounds with RGS16-Gao; bead-based flow cytometry, RGS16-Galphao binding; actives lie on both sides; response (% of control binding), % at 10 µM; actives 4% (n = 1,700); AID 1838; in the data active = response below about 74% or above about 130%; inactive = in between;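 also: Galphao activated as the GDP aluminium fluoride complex binding bead-coupled RGS16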
RGS4-Gao single: confirmation of regulators of human RGS4-Galphao interaction | shares compounds with RGS16-Gao | RGS4-Galphao binding, multiplexed bead flow cytometry; actives lie on both sides | binding response (% of control), % at 10 µM | actives 4% (n = 1,700); in the data active = binding response below about 74% or above about 130%; inactive = in between
RGS19-Gao single: confirmation of regulators of human RGS19-Galphao interaction; bead-based flow cytometry RGS19-Galphao binding; actives lie on both sides; actives 5% (n = 1,700); shares compounds with RGS16-Gao; response (percent of control binding), % at 10 µM; in the data active = response below about 50% or above about 160%; inactive = in between
Numbers stand for hits; 0 = inactive; ? = inconclusive; - = no result shown; [ ] = another dose, or the depositor's remark. Only some compounds are listed: those with a hit (about 0.74% of all), similar ones and a draw of the others. Unless noted, no rule for the calls is given here.

SMILES	Calb biofilm kill	RGS4-Gao reg	RGS8-Gao reg	RGS7-Gao	RGS16-Gao	Biotin-avidin	RGS8-Gao confirm	RGS7-Gao single	RGS16-Gao conf	RGS4-Gao single	RGS19-Gao single	others
Cc1cccc(N2CN(Cc3cccnc3)CNC2=S)c1	0	0	0	0	0	-	-	-	-	-	-
C=CCn1c(COc2ccccc2)nnc1SCC(=O)Nc1ccc(S(N)(=O)=O)cc1	-	0	0	0	0	-	-	-	-	-	-
O=C(Nc1cnc2ccccn2c1=O)c1ccc(Cl)cc1	-	0	0	0	0	-	-	-	-	-	-
O=C(CCSc1nnc2ccc3ccccc3n12)Nc1ccc(F)cc1	-	-	-	-	-	0	0	0	0	0	0
CC(CNCC1CCCO1)COc1cccc2ccccc12 (stereo unspecified)	-	0	176[activator]	0	0	0	0	0	0	0	0	RGS-Gao=117
Cc1cccc(CC2S/C(=N/c3ccccn3)NC2=O)c1 (stereo unspecified)	0	0	142[activator]	0	0	0	0	0	0	0	0	RGS-Gao=113
CC(C)Sc1nc2ccc(N3C(=O)C4CCCCC4C3=O)cc2s1 (stereo unspecified)	0	0	0	0	21	0	0	0	0	0	0	RGS-Gao=88
S=C1NCCNC(=S)NCCOCCOCCN1	0	0	0	0	0	-	-	-	-	-	-
O=C(NCc1nc2ccccc2[nH]1)C1=C[C@@H](c2ccc3c(c2)OCO3)C[C@@H](OCc2ccc(CO)cc2)O1	0	0	0	?	0	-	-	-	-	-	-
C=CCOc1ccc(CNc2ccc3[nH]c(=O)[nH]c3c2)cc1	0	0	0	0	0	-	-	-	-	-	-
Cc1cc(C)c2c(N)c(C(=O)NCC3CCCCC3)sc2n1	-	0	0	0	0	-	-	-	-	-	-
CS(=O)(=O)Nc1ccc(C(=O)NCCC2=CCCCC2)cc1	-	-	-	-	-	0	0	0	0	0	0
O=C(OCc1nnc(-c2ccccc2)o1)c1cccnc1Cl	0	0	0	0	0	-	-	-	-	-	-
CCN(c1ccccc1)S(=O)(=O)c1ccc(C(=O)Oc2ccc(C(C)=O)cc2)cc1	0	0	0	0	0	-	-	-	-	-	-
CC1=CC(C)(C)N=C(NC#N)N1	-	42.3	0	44.3	0	0	0	0	0	0	0
Cc1ccc(C)n1-c1cccc(C(=O)O)c1	-	0	49	22	0	-	-	-	-	-	-	RGS-Gao=84
CCOc1ncccc1C(=O)OCc1nnc(-c2ccccc2)o1	-	-	-	-	-	0	0	0	0	0	0
CCCCn1c(-c2csc(C(C)C)c2)n[nH]c1=S	0	0	0	0	0	0	0	0	0	0	0
O/N=C/c1ccc(OCc2ccccc2)c(Cl)c1	0	0	0	0	0	-	-	-	-	-	-
O=C1CCCc2cc3c(cc21)CC1(C3)Cc2cc3c(cc2C1)C(=O)CCC3	0	0	0	?	0	-	-	-	-	-	-
CCSc1nnc(NC(=O)C(CC)(C(F)(F)F)C(F)(F)F)s1	-	0	0	0	0	-	-	-	-	-	-
CCN1CCN(C(CNS(=O)(=O)c2cccs2)c2cccnc2)CC1 (stereo unspecified)	0	0	0	?	0	-	-	-	-	-	-
COc1ccc(OC)c(CCNC(=O)Cn2sc3nc(C)cc(C)c3c2=O)c1	-	0	0	0	17	0	52	71	6.5	69	8.8	RGS-Gao=92
O=C(NS(=O)(=O)Oc1cccc(Cl)c1Cl)OC[C@@H]1CCCN2CCCCC12 (stereo partly specified)	0	0	0	0	0	-	-	-	-	-	-
Cc1ccc(N2CCN(CCc3nc4cc(NS(C)(=O)=O)ccc4n3C)CC2)cc1	-	0	147[activator]	0	0	0	0	0	0	0	0	RGS-Gao=120

High-throughput results deposited in PubChem BioAssay by several laboratories.
